The target in experiment [1] is Angiotensin II receptor (Oryctolagus cuniculus). The experiment can be described thus: Antagonism of angiotensin-II mediated contraction of rabbit aortic rings expressed as pA2 (in vitro).
The target in experiment [2] is T1, Type-1 angiotensin II receptor B (Rattus norvegicus, UniProt P29089).
T1 sequence (P29089 whole entry): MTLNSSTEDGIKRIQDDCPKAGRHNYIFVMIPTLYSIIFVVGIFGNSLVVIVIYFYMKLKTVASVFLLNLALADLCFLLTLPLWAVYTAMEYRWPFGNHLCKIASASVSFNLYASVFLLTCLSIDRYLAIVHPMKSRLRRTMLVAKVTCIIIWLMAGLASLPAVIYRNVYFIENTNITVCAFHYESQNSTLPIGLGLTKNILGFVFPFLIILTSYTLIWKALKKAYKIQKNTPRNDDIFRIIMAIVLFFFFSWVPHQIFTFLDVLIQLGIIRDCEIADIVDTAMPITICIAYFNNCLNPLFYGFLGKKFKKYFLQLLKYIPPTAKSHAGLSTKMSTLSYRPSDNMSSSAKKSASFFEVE
The experiment can be described thus: Inhibition of [125I]angiotensin-II binding to the angiotensin II receptor type 1 in rat uterine membranes. In kind it is cell membranes, Membrane.

The next experiment deals with Rattus norvegicus. Description: In vivo inhibition of pressor response to AII in rats following intragastric administration. In kind it is functional. The note with it: po, read-out: ID50 (the source's name). The method in brief:
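Male Sprague-Dawley rats anesthetized with methohexital 30 mg/kg ip. Femoral artery and vein catheterized, restrained, and allowed 3 h recovery. Arterial pressure recorded continuously, 1 h baseline, then AII infused at 50 ng/kg/min iv. Compound given intragastrically at 1-10 mg/kg. Change in mean arterial pressure compared at time points before and after dosing.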

Structures are written as SMILES.

Usually pA2 stands for the negative logarithm of the molar antagonist concentration that doubles the agonist concentration needed for the same response. The term IC50 denotes the concentration that gives 50% inhibition. The low end stands for inhibition by little substance, the high end for a need for much substance.

As for `CCCCc1nn(CCCC)c(=O)n1Cc1ccc(-c2ccccc2C(=O)O)cc1`, in experiment [1], the pA2 worked out at 7. Besides, the IC50 in experiment [2] worked out at 101 nM. The compound `CCCCc1nn(CC(OCc2ccccc2)c2ccccc2)c(=O)n1Cc1ccc(-c2ccccc2-c2nn[nH]n2)cc1` (stereo not given) had a pA2 in experiment [1] of 7.7. For the same compound, the IC50 in experiment [2] amounted to 280 nM. Consider `CCCCc1nn(CCC)c(=O)n1Cc1ccc(-c2ccccc2-c2nn[nH]n2)cc1`, for which the pA2 in experiment [1] is on record as 8.2. In experiment [2], this compound came in with an IC50 of 15 nM.

In experiment [2], `CCCCc1nn(C/C=C/c2ccccc2)c(=O)n1Cc1ccc(-c2ccccc2-c2nn[nH]n2)cc1` returned a concentration for half-maximal inhibition (IC50) of 290 nM. Take `CCCCCCCCn1nc(CCCC)n(Cc2ccc(-c3ccccc3-c3nn[nH]n3)cc2)c1=O`: in experiment [1], the pA2 is recorded as 8.5. This compound came in with an IC50 in experiment [2] of 170 nM. In experiment [1], `CCCCc1nn(CC(=O)c2cc(OC)ccc2OC)c(=O)n1Cc1ccc(-c2ccccc2-c2nn[nH]n2)cc1` registered a pA2 of 8. In experiment [2], this compound displayed an IC50 of 21 nM. The compound `CCCCc1nn(CC(OCC)c2ccccc2)c(=O)n1Cc1ccc(-c2ccccc2-c2nn[nH]n2)cc1` (stereo not given) displayed an IC50 in experiment [2] of 15 nM. In turn, `CCCCc1nn(CCC(C)CC(C)(C)C)c(=O)n1Cc1ccc(-c2ccccc2-c2nn[nH]n2)cc1` (stereo not given) came in with a pA2 in experiment [1] of 7.9. Further, the IC50 in experiment [2] was 35 nM. For `CCCCc1nn(CC(OC)c2ccccc2)c(=O)n1Cc1ccc(-c2ccccc2-c2nn[nH]n2)cc1` (stereo not given), in that order: 7.8 and 12 nM. For the compound `CCCCc1nn(CCCCC(=O)O)c(=O)n1Cc1ccc(-c2ccccc2-c2nn[nH]n2)cc1`, in experiment [1], the pA2 turned out to be 8. The IC50 in experiment [2] is 12 nM.

`CCCCc1nn(Cc2ccc3ccccc3c2)c(=O)n1Cc1ccc(-c2ccccc2-c2nn[nH]n2)cc1` came in with a pA2 in experiment [1] of 6.5. This compound gave an IC50 in experiment [2] of 280 nM. `CCCCCn1nc(CCCC)n(Cc2ccc(-c3ccccc3-c3nn[nH]n3)cc2)c1=O` returned a pA2 in experiment [1] of 9. The IC50 in experiment [2] turned out to be 5.6 nM. `CCCCc1nn(CC(=O)OCC)c(=O)n1Cc1ccc(-c2ccccc2-c2nn[nH]n2)cc1` yielded a pA2 in experiment [1] of 7.8. In addition, the IC50 in experiment [2] was 9 nM. In experiment [1], `CCCCc1nn(CCCCCC(=O)O)c(=O)n1Cc1ccc(-c2ccccc2-c2nn[nH]n2)cc1` yielded a pA2 of 8.7. The IC50 in experiment [2] stood at 17 nM. In the case of `CCCCc1nn(CC2CC2)c(=O)n1Cc1ccc(-c2ccccc2-c2nn[nH]n2)cc1`, the IC50 in experiment [2] was 15 nM. In experiment [1], `CCCCc1nn(CCCc2ccccc2)c(=O)n1Cc1ccc(-c2ccccc2-c2nn[nH]n2)cc1` registered a pA2 of 8. In experiment [2], this compound returned an IC50 of 18 nM. `CCCCc1nn(C(Cc2ccccc2)C(=O)c2ccccc2)c(=O)n1Cc1ccc(-c2ccccc2-c2nn[nH]n2)cc1` (stereo not given) yielded an IC50 in experiment [2] of 5800 nM.

In experiment [1], `CCCCc1nn(Cc2ccccc2)c(=O)n1Cc1ccc(-c2ccccc2-c2nn[nH]n2)cc1` had a pA2 of 8.1. Besides, the IC50 in experiment [2] worked out at 16 nM. For the compound `CCCCc1nn(CC(=O)C23C[C@H]4C[C@@H](C2)C[C@@H](C3)C4)c(=O)n1Cc1ccc(-c2ccccc2-c2nn[nH]n2)cc1`, the pA2 in experiment [1] is 8.1. The IC50 in experiment [2] stood at 25 nM.

As to `CCCCc1nn(CCCCCC(=O)OCC)c(=O)n1Cc1ccc(-c2ccccc2-c2nn[nH]n2)cc1`, the pA2 in experiment [1] was 7.6. Also, in experiment [2], the IC50 amounted to 9.8 nM. Regarding `CCCCc1nn(CC(O)c2cc(OC)ccc2OC)c(=O)n1Cc1ccc(-c2ccccc2-c2nn[nH]n2)cc1` (stereo not given), in experiment [1], the pA2 came to 8.1. In addition, the IC50 in experiment [2] was 22 nM.

The compound `CCCCc1nnc(O)n1Cc1ccc(-c2ccccc2C(=O)O)cc1` registered a pA2 in experiment [1] of 5.5. Moreover, the IC50 in experiment [2] amounted to 1500 nM. `CCCCc1nn(CC(OCC(=O)OCC)c2ccccc2)c(=O)n1Cc1ccc(-c2ccccc2-c2nn[nH]n2)cc1` (stereo not given) registered a pA2 in experiment [1] of 8.3. Besides, the IC50 in experiment [2] stood at 180 nM. In turn, `CCCCc1nn(C(C)C)c(=O)n1Cc1ccc(-c2ccccc2-c2nnn[nH]2)cc1` had an IC50 in experiment [2] of 20 nM. For the compound `CCCCc1nn(CCc2ccccc2)c(=O)n1Cc1ccc(-c2ccccc2-c2nn[nH]n2)cc1`, in experiment [1], the pA2 came to 9.8. The same compound yielded an IC50 in experiment [2] of 3.1 nM. Compound `CCCCc1nn(CCCCC(=O)OC)c(=O)n1Cc1ccc(-c2ccccc2-c2nn[nH]n2)cc1` had an IC50 in experiment [2] of 4.4 nM. As for `CCCCc1nn(C(C)CC)c(=O)n1Cc1ccc(-c2ccccc2-c2nn[nH]n2)cc1` (stereo not given), the pA2 in experiment [1] stood at 8.7. This compound showed an IC50 in experiment [2] of 10 nM. The corresponding values for `CCCCCCn1nc(CCCC)n(Cc2ccc(-c3ccccc3-c3nn[nH]n3)cc2)c1=O` are 8.9 and 8.7 nM. Compound `CCCCc1nn(C(C)(C)C(=O)c2ccccc2)c(=O)n1Cc1ccc(-c2ccccc2-c2nn[nH]n2)cc1` gave a pA2 in experiment [1] of 7.7. Also, the IC50 in experiment [2] amounted to 43 nM.

Consider `CCCCc1nn(CCCC)c(=O)n1Cc1ccc(-c2ccccc2-c2nnn[nH]2)cc1`, for which the IC50 in experiment [2] is 5.1 nM. In addition, in the experiment on Rattus norvegicus, the ED50 amounted to 2.1 mg/kg. In the case of `CCCCc1nn(CC(O)c2ccccc2)c(=O)n1Cc1ccc(-c2ccccc2-c2nn[nH]n2)cc1` (stereo not given), the pA2 in experiment [1] was 8.3. Moreover, the IC50 in experiment [2] came out at 3.6 nM.

`CCCCc1nn(CC(OCCC)c2ccccc2)c(=O)n1Cc1ccc(-c2ccccc2-c2nn[nH]n2)cc1` (stereo not given) registered a pA2 in experiment [1] of 8.1. Also, the half-maximal inhibitory concentration (IC50) in experiment [2] is 45 nM. As to `CCCCc1nn(CC(=O)O)c(=O)n1Cc1ccc(-c2ccccc2-c2nn[nH]n2)cc1`, the pA2 in experiment [1] amounted to 7.8. Also, the IC50 in experiment [2] came to 91 nM. In experiment [2], `CCCCc1nn(CC(=O)c2ccccc2)c(=O)n1Cc1ccc(-c2ccccc2-c2nn[nH]n2)cc1` registered an IC50 of 7.9 nM. As to `CCCCc1nn(CC(=O)OC(C)(C)C)c(=O)n1Cc1ccc(-c2ccccc2-c2nn[nH]n2)cc1`, in experiment [1], the pA2 came out at 7.1. In experiment [2], this compound had an IC50 of 16 nM. In experiment [1], `CCCCc1nn(CCC2CCCCC2)c(=O)n1Cc1ccc(-c2ccccc2-c2nn[nH]n2)cc1` yielded a pA2 of 7.9. In experiment [2], this compound showed an IC50 of 18 nM.

`CCCCc1nn(CC(OCC(=O)O)c2ccccc2)c(=O)n1Cc1ccc(-c2ccccc2-c2nn[nH]n2)cc1` (stereo not given): the IC50 in experiment [2] is 30 nM. As to `CCCCc1nnc(O)n1Cc1ccc(-c2ccccc2-c2nn[nH]n2)cc1`, the pA2 in experiment [1] is 7.1. The IC50 in experiment [2] stood at 42 nM. The corresponding values for `CCCCc1nn(C(CC(=O)OCC)C(=O)c2ccccc2)c(=O)n1Cc1ccc(-c2ccccc2-c2nn[nH]n2)cc1` (stereo not given) are 7.8 and 36 nM.

Source of the values: ChEMBL document CHEMBL1126749, “Synthesis and structure-activity relationships of nonpeptide, potent triazolone-based angiotensin II receptor antagonists” (J Med Chem, 1993).
